ChEMBL document CHEMBL1165950, “Design and synthesis of new potent anticancer pyrazoles with high FLT3 kinase inhibitory selectivity” (Bioorg Med Chem, 2010)

How the values were obtained:
Format in all cases: functional
CCRF-CEM = assay: Cytotoxicity against human CCRF-CEM cells assessed as cell growth at 1 uM after 48 hrs by sulforhodamine B assay; conditions: read-out: Activity
Summary of the method: (§1)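 NCI-60 five-dose screen. Cells were grown in RPMI 1640 with 5% FBS and 2 mM L-glutamine, plated at 5000–40,000 cells/well and preincubated for 24 h. Time-zero plates were TCA-fixed. DMSO-solubilized drug was added at five concentrations (10-fold or ½-log serial dilutions) for 48 h at 37 °C, 5% CO2. Cells were TCA-fixed, stained with 0.4% SRB and read at 515 nm. Percent growth used time-zero, control and test absorbances.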

OVCAR-5 = assay: Cytotoxicity against human OVCAR5 cells assessed as cell growth at 10 uM after 48 hrs by sulforhodamine B assay; conditions: OVCAR-5, 48 h, read-out: Activity
MDA-MB-435 = assay: Growth inhibition of human MDA-MB-435 cells after 48 hrs by sulforhodamine B assay; conditions: MDA-MB-435, 48 h; for CC50: read-out: LC50 (the source's name)
Summary of the method: (§2)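 NCI 60-cell screen, five-dose mode. Cells grown in RPMI 1640 with 5% FBS and 2 mM L-glutamine and plated at 5000-40,000 cells/well according to doubling time. After 24 h preincubation, a Tz plate was TCA-fixed. Five concentrations (10-fold or 1/2 log dilutions) were applied for 48 h at 37 °C. SRB staining read at 515 nm. IC50 taken from [(Ti-Tz)/(C-Tz)]×100 = 50.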

SK-MEL-2 = assay: Cytotoxicity against human SK-MEL-2 cells assessed as cell growth at 0.01 uM after 48 hrs by sulforhodamine B assay; conditions: SK-MEL-2, 48 h, read-out: Activity
UO-31 = assay: Cytotoxicity against human UO31 cells assessed as cell growth at 10 uM; conditions: read-out: Activity
Summary of the method: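 NCI-60 screen: cells grown in RPMI 1640 with 5% FBS and 2 mM L-glutamine, plated at 5000–40,000 cells/well according to doubling time, and preincubated 24 h at 37 °C, 5% CO2. The single 10 µM dose (DMSO stock) was added, then incubated 48 h. Cells were TCA-fixed and stained with 0.4% SRB, read at 515 nm, and growth % calculated against time-zero and control plates.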

SW-620 = assay: Cytotoxicity against human SW620 cells assessed as cell growth at 1 uM after 48 hrs by sulforhodamine B assay; conditions: SW-620, 48 h, read-out: Activity
SF-268 = assay: Cytotoxicity against human SF268 cells assessed as cell growth at 10 uM after 48 hrs by sulforhodamine B assay; conditions: SF-268, 48 h, read-out: Activity
UACC-257 = assay: Cytotoxicity against human UACC257 cells assessed as cell growth at 0.001 uM after 48 hrs by sulforhodamine B assay; conditions: UACC-257, 48 h, read-out: Activity
SN12C = assay: Growth inhibition of human SN12C cells after 48 hrs by sulforhodamine B assay; summary of the method: as §2
786-0 [1] = assay: Cytotoxicity against human 786-0 cells assessed as cell growth at 0.01 uM after 48 hrs by sulforhodamine B assay; conditions: 786-0, 48 h, read-out: Activity; summary of the method: as §1
KM12 = assay: Cytotoxicity against human KM12 cells assessed as cell growth at 10 uM after 48 hrs by sulforhodamine B assay; conditions: KM12, 48 h, read-out: Activity
ACHN [2] = assay: Cytotoxicity against human ACHN cells assessed as cell growth at 0.001 uM after 48 hrs by sulforhodamine B assay; conditions: read-out: Activity; summary of the method: as §1
TK-10 = assay: Cytotoxicity against human TK10 cells assessed as cell growth at 10 uM after 48 hrs by sulforhodamine B assay; conditions: TK-10, 48 h, read-out: Activity
SK-MEL-5 = assay: Cytotoxicity against human SK-MEL-5 cells assessed as cell growth at 10 uM after 48 hrs by sulforhodamine B assay; conditions: SK-MEL-5, 48 h, read-out: Activity
SNB-19 [3] = assay: Cytotoxicity against human SNB19 cells assessed as cell growth at 100 nM after 48 hrs by sulforhodamine B assay; conditions: SNB-19, 48 h, read-out: Activity
MOLT-4 = assay: Cytotoxicity against human MOLT4 cells assessed as cell growth at 0.001 uM after 48 hrs by sulforhodamine B assay; conditions: MOLT-4, 48 h, read-out: Activity
ACHN [4] = assay: Growth inhibition of human ACHN cells after 48 hrs by sulforhodamine B assay
Summary of the method: (§3)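 NCI five-dose SRB assay in RPMI 1640 with 5% FBS and 2 mM L-glutamine. Cells were preincubated 24 h, then exposed 48 h at 37 °C to five concentrations (10-fold or half-log serial dilutions from DMSO stocks). TCA fixation, SRB staining, and absorbance at 515 nm followed. IC50 was taken where [(Ti−Tz)/(C−Tz)]×100 = 50, with Tz as time-zero cell density.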

786-0 [5] = assay: Growth inhibition of human 786-0 cells after 48 hrs by sulforhodamine B assay; conditions: 786-0, 48 h; for CC50: read-out: LC50 (the source's name); summary of the method: as §3
IGROV-1 [6] = assay: Cytotoxicity against human IGROV1 cells assessed as cell growth at 1 uM after 48 hrs by sulforhodamine B assay; conditions: IGROV-1, 48 h, read-out: Activity
EKVX = assay: Cytotoxicity against human EKVX cells assessed as cell growth at 0.01 uM after 48 hrs by sulforhodamine B assay; conditions: read-out: Activity
PC-3 = assay: Growth inhibition of human PC3 cells after 48 hrs by sulforhodamine B assay; conditions: PC-3, 48 h; summary of the method: as §2
SNB-19 [7] = assay: Cytotoxicity against human SNB19 cells assessed as cell growth at 0.01 uM after 48 hrs by sulforhodamine B assay; conditions: SNB-19, 48 h, read-out: Activity
MDA-MB-231 = assay: Cytotoxicity against human MDA-MB-231 cells assessed as cell growth at 1 uM after 48 hrs by sulforhodamine B assay; conditions: MDA-MB-231, 48 h, read-out: Activity
U-251 = assay: Cytotoxicity against human U251 cells assessed as cell growth at 100 nM after 48 hrs by sulforhodamine B assay; conditions: U-251, 48 h, read-out: Activity
MDA-MB-468 = assay: Cytotoxicity against human MDA-MB-468 cells assessed as cell growth at 1 uM after 48 hrs by sulforhodamine B assay; conditions: MDA-MB-468, 48 h, read-out: Activity
NCI/ADR-RES = assay: Cytotoxicity against human NCI/ADR-RES cells assessed as cell growth at 1 uM after 48 hrs by sulforhodamine B assay; conditions: read-out: Activity
OVCAR-8 = assay: Cytotoxicity against human OVCAR8 cells assessed as cell growth at 1 uM after 48 hrs by sulforhodamine B assay; conditions: OVCAR-8, 48 h, read-out: Activity
IGROV-1 [8] = assay: Cytotoxicity against human IGROV1 cells assessed as cell growth at 100 nM after 48 hrs by sulforhodamine B assay; conditions: IGROV-1, 48 h, read-out: Activity

Molecule `COc1cc(C)cc(-c2c(-c3ccnc(-c4ccc(N(C)C)cc4)c3)cnn2CC#N)c1` has a growth at 1 µM (CCRF-CEM) of 6%, a growth at 10 µM (OVCAR-5) of 97% and a GI50 (MDA-MB-435) of 0.0226 µM. It also gave a TGI (MDA-MB-435) of 0.0669 µM, a CC50 (MDA-MB-435) greater than 100 µM and a growth at 0.01 µM (SK-MEL-2) of 66%. For the same molecule, the growth at 10 µM (UO-31) was 22.1%, the growth at 1 µM (SW-620) was 11% and the growth at 10 µM (SF-268) was 20%. The growth at 0.001 µM (UACC-257) was 89%, the GI50 (SN12C) was 0.398 µM and the LC50 (SN12C) was greater than 100 µM. For the same molecule, the TGI (SN12C) was greater than 100 µM, the growth at 0.01 µM (786-0 [1]) was 55% and the growth at 10 µM (KM12) was -49%. It also gave a growth at 0.001 µM (ACHN [2]) of 98%, a growth at 10 µM (TK-10) of 34% and a growth at 10 µM (SK-MEL-5) of -39%. The growth at 0.1 µM (SNB-19 [3]) was 27%, the growth at 0.001 µM (MOLT-4) was 96% and the GI50 (ACHN [4]) was 0.068 µM. For the same molecule, the LC50 (concentration giving 50% net cell kill) (ACHN [4]) was greater than 100 µM, the TGI (ACHN [4]) was greater than 100 µM and the GI50 (786-0 [5]) was 0.0853 µM. The TGI (786-0 [5]) was greater than 100 µM, the CC50 (786-0 [5]) was greater than 100 µM and the growth at 1 µM (IGROV-1 [6]) was 9%. For the same molecule, the growth at 0.01 µM (EKVX) was 81%, the GI50 (PC-3) was 0.0523 µM and the LC50 (concentration giving 50% net cell kill) (PC-3) was greater than 100 µM. The TGI (PC-3) was greater than 100 µM, the growth at 0.01 µM (SNB-19 [7]) was 44% and the growth at 1 µM (MDA-MB-231) was 17%. For the same molecule, the growth at 0.1 µM (U-251) was 6%, the growth at 1 µM (MDA-MB-468) was -57% and the growth at 1 µM (NCI/ADR-RES) was 7%. It also gave a growth at 1 µM (OVCAR-8) of 12% and a growth at 0.1 µM (IGROV-1 [8]) of 2%.
For `COc1cc(C)cc(-c2nn(CC#N)cc2-c2ccc(-c3cccc(C(C)=O)c3)nc2)c1`, the growth at 1 µM (CCRF-CEM) was 13%, the growth at 10 µM (OVCAR-5) was -18% and the CC50 (MDA-MB-435) was greater than 100 µM. The growth at 0.01 µM (SK-MEL-2) was 89%, the growth at 10 µM (UO-31) was 33.8% and the growth at 1 µM (SW-620) was 4%. The growth at 10 µM (SF-268) was -2%, the growth at 0.001 µM (UACC-257) was 94% and the GI50 (SN12C) was 6.08 µM. It also gave an LC50 (SN12C) greater than 100 µM, a TGI (SN12C) greater than 100 µM and a growth at 0.01 µM (786-0 [1]) of 97%. It also gave a growth at 10 µM (KM12) of -25%, a growth at 0.001 µM (ACHN [2]) of 93% and a growth at 10 µM (TK-10) of -29%. For the same molecule, the growth at 10 µM (SK-MEL-5) was -75%, the growth at 0.1 µM (SNB-19 [3]) was 99% and the growth at 0.001 µM (MOLT-4) was 97%. The GI50 (ACHN [4]) was 4.19 µM, the LC50 (concentration giving 50% net cell kill) (ACHN [4]) was greater than 100 µM and the TGI (ACHN [4]) was greater than 100 µM. For the same molecule, the GI50 (786-0 [5]) was 3.52 µM, the TGI (786-0 [5]) was 93 µM and the CC50 (786-0 [5]) was greater than 100 µM. The growth at 1 µM (IGROV-1 [6]) was 1%, the growth at 0.01 µM (EKVX) was 99% and the GI50 (PC-3) was 3.45 µM. The LC50 (concentration giving 50% net cell kill) (PC-3) was greater than 100 µM, the TGI (PC-3) was greater than 100 µM and the growth at 0.01 µM (SNB-19 [7]) was 102%. For the same molecule, the growth at 1 µM (MDA-MB-231) was 13%, the growth at 0.1 µM (U-251) was 95% and the growth at 1 µM (MDA-MB-468) was -42%. It also gave a growth at 1 µM (NCI/ADR-RES) of -16%, a growth at 1 µM (OVCAR-8) of 14% and a growth at 0.1 µM (IGROV-1 [8]) of 88%.
